High-throughput results from PubChem.
Shown are actives, neighbours in structure and some others; about 2.1% of the full set was active somewhere.
PGC1a acetyl inh: inhibitors of PGC1a acetylation signal, primary screen, cell-based, U2OS, AlphaScreen, inhibitor mode; AlphaScreen anti-acetyl-lysine; with virally co-expressed GCN5 acetyltransferase; inhibition, % at 15.6 µM; 350,000 tested, 0.17% active; AID 651687, 2012;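 active means every replicate shows inhibition of at least 40%; inconclusive means mean inhibition at least 40% but some replicate below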;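 further: 0% = neutral control wells and 100% = positive control wells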
PAX8 reporter: inhibitors of PAX8-driven TPO luciferase reporter, primary screen, RMG-I cells, single concentration. SteadyGlo, 24 h. inhibition, % at 12.6 µM. 360,000 tested, 1.2% active. AID 652154, 2013;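 active means mean replicate inhibition at least 60% with every replicate also reaching 60%; inconclusive means only one of the two criteria is met; inactive means mean below 60% and not all replicates reaching 60%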;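 further: luciferase light reporting Pax8 driven TPO promoter activity; plate controls were median of neutral control wells for no effect and mitoxantrone controls for full effect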
EWS-Fli block: EWS/Fli-driven NR0B1 reporter inhibitors, primary screen, A673 cells, NR0B1 luciferase, luminescence, MLPCN library. inhibition, % at 12.6 µM. AID 651661, 2012. viability-normalised. 350,000 tested, 0.67% active;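 active means mean inhibition of at least 50% after viability correction, with every replicate also passing that limit; inconclusive means mean reaches 50% but only one of two replicates passes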;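 further: firefly luciferase signal divided by Alamar Blue viability fluorescence both relative to DMSO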
GSIS activator: GLuc luminescence reporter in INS-1E cells, primary screen for activators of glucose-dependent secretion of insulin | activation, % at 16.6 µM | 370,000 tested, 0.61% active | INS-1E GLuc reporter insulin secretion, 2-3 h;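 active means lowest replicate activation of at least 40%, so every replicate reaches that level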;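 further: 0% = median of neutral control wells and 100% = median of IBMX positive control wells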
XiGFP reactiv: activators of inactive X chromosome reactivation, primary screen, imaging, XiGFP fibroblasts, GFP high-content imaging, set 2 | XiGFP mouse fibroblasts, % GFP-positive cells imaging, 3 d; cells co-treated with 5-aza-dC sensitizer; scaled so ellipticine positive control = 100% | activation, % at 7.58 µM | 360,000 tested, 0.055% active;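 active means mean normalized replicate activation at least 10% and every replicate at or above 10%; inconclusive means only one of the two criteria met; inactive means mean below 10% and not all replicates reach 10%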;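 further: 0% = median of on-plate neutral control wells and 100% = ellipticine 6 µM median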
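material = 68-5-11 XiGFP fibroblast line | medium = DMEM plus 5-aza-dC sensitizer | schedule = 3 days compound exposure | benchmarks = positive control ellipticine, 6 µM final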
MLL AF4-AF9 inh: inhibitors of AF4 peptide binding to AF9, primary screen, biochemical, AlphaScreen, biotin-AF4 peptide, FLAG-AF9, single point; inhibition, % at 10 µM; 350,000 tested, 0.47% active;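 active means every replicate reaching a set inhibition limit, whatever the replicate mean, cut at about 25% in these data; inconclusive means mean inhibition reaches that limit but some replicates miss it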;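 further: 0% = plate neutral control median and 100% = total signal loss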
Target sequence (P42568 whole entry, looked up): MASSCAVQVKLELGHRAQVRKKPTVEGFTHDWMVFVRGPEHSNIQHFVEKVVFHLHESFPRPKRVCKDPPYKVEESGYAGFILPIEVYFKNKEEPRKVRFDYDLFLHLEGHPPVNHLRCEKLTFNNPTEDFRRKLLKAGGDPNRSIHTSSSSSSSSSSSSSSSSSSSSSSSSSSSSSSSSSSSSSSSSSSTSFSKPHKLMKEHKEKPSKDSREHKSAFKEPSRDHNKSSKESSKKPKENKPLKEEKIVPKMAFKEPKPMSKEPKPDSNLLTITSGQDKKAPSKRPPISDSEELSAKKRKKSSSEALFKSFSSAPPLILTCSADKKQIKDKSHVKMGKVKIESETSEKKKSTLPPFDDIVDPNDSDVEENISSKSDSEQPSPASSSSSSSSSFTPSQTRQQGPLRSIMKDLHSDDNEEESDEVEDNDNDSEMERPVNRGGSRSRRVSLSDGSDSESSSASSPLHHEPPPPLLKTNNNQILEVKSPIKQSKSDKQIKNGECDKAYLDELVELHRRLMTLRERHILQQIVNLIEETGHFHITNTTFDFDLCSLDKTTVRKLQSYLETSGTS
* marks the source's active call; other numbers are inactive results; ? = inconclusive; nt = no result shown.

SMILES	PGC1a acetyl inh	PAX8 reporter	EWS-Fli block	GSIS activator	XiGFP reactiv	MLL AF4-AF9 inh
CCOC(=O)C(=Cc1ccc(OCc2ccc([N+](=O)[O-])cc2)c(OC)c1)C(=O)OCC	57*	nt	nt	nt	nt	nt
CS(=O)(=O)N1CCCCN2[C@H](CO)[C@@H](c3ccc(C4=CCCC4)cc3)[C@H]2C1	7	9	-15	17	0	28*
O=C1NCCCOCc2cn(nn2)CC[C@H]1Cc1ccc(-c2ccccc2)cc1	nt	nt	nt	19	0	nt
Cc1cccc(-n2ncc3c(N4CCOCC4)ncnc32)c1	7	47	68*	27	0	-2
CC(C)n1ncc2c(C(=O)Nc3ccc(S(C)(=O)=O)cc3)cc(C3CC3)nc21	-7	0	-5	-8	0	1
CCCC1CCC(C(=O)Nn2c(C)nc3ccccc3c2=O)CC1 (centres undefined)	-1	nt	-7	9	nt	-45
C#CCOCCOCCOCCNc1nc(N2CCN(C(=O)[C@H](CCC(=O)O)n3cc(CN)nn3)CC2)nc(N2CCN(C(=O)[C@H](CCCCN)n3cc([C@@H](N)CC(N)=O)nn3)CC2)n1	11	-1	4	16	0	1
COc1ccc2c3c([nH]c2c1)[C@@H](CO)N(C(=O)C1CCCC1)CC31CN(C)C1	-1	nt	8	-1	0	2
CC(c1nnc(SCC(=O)N(C)C2CCS(=O)(=O)C2)n1-c1ccccc1)N(C)C (centres undefined)	1	-13	-10	22	0	34*
C(=C\c1ccc(C2[C@H]3CNC[C@@H]2N3Cc2cncnc2)cc1)/c1ccccc1 (some centres undefined)	5	5	1	0	0	nt
C[C@H](CO)N1C[C@H](C)[C@H](CN(C)C(=O)c2ccccc2)OCCCC[C@H](C)Oc2ccc(NC(=O)Nc3ccc(C(F)(F)F)cc3)cc2C1=O	-8	104*	-7	10	0	1
O=C(C[C@@H]1C=C[C@H](NC(=O)c2cccnc2)[C@@H](CO)O1)NCc1ccncn1	0	2	nt	-2	1	-2
CCOc1cc(/C=N/NC(=O)CCn2nnc3ccccc32)ccc1O	3	-11	5	78*	0	1
NC(=S)NN=Cc1nccc2c(C(F)(F)C(F)(F)C(F)(F)F)cccc12	5	75*	37	nt	0	-1
Cc1cc(Cl)ccc1NC(=O)CSc1nnc(-c2ccncc2)n1Cc1ccco1	12	nt	nt	nt	nt	nt
COc1ccccc1NC(=O)N1CCCCN2[C@@H](CO)[C@@H](c3ccc(-c4cccc(C)c4)cc3)[C@@H]2C1	-4	104*	57*	-15	0	9
Cc1cc(C(=O)N2CCN(C(c3ccccc3)c3ccccc3)CC2)no1	-6	nt	nt	-21	nt	nt
COC1=C(Nc2ccc(O)cc2)C(=O)c2ccccc2C1=O	nt	35	-17	8	0	50*
CCN1CCSc2ccc(C(=O)NCc3ccccc3C)cc21	-3	-8	-4	-13	0	49*
O=C(COn1nnc2ccc(Cl)cc21)NC12CC3CC(CC(C3)C1)C2	85*	nt	nt	nt	nt	nt
Cc1ccc(SC(C)C(=O)NC(N)=O)c(C)c1 (centres undefined)	-23	1	-2	41*	-1	-2
Cc1ccc2[nH]c(-c3cccc(F)c3)cc(=O)c2c1	nt	9	57*	nt	1	-2
Cc1cccc(C(=O)Oc2ccc(/C=N/NC(=O)c3ccccc3O)cc2)c1	-5	104*	-6	6	0	-2
COCC(=O)N1CC2(CCN(C(=O)CN3CCOCC3)CC2)c2c([nH]c3cc(OC)ccc23)[C@H]1CO	1	nt	10	16	0	-2
CCS(=O)(=O)c1ncc(Cl)c(C(=O)Nc2ccccc2OC)n1	nt	5	?	22	2	-1
SMILES	PGC1a acetyl inh	PAX8 reporter	EWS-Fli block	GSIS activator	XiGFP reactiv	MLL AF4-AF9 inh
COc1ccc(-n2ncc(Cl)c(Cl)c2=O)cc1	23	105*	55*	-7	2	-3
CC(=O)O[C@H]1[C@@H](O)[C@H](O)[C@H](Oc2c(O)c(C)c3c4c2[C@@H](C)CC[C@@H]4[C@@H](C)C[C@H]3C=C(C)C)O[C@H]1C	-3	64*	17	nt	0	18
COc1ccc2nc(Nc3nc(CSc4nc5ccccc5[nH]4)cc(=O)[nH]3)nc(C)c2c1	-4	29	nt	-5	0	0
Cc1ccc(-n2cccc2C(=S)N=P(N(C)C)(N(C)C)N(C)C)cc1	85*	nt	nt	-9	nt	nt
O=C(Nc1cccc(Cl)c1)N1C[C@@H]2[C@H](c3ccccc31)[C@H](CO)N2C(=O)c1ccncc1	8	3	-7	-10	0	2
CN(C)CCCn1c(=S)[nH]c2ccccc2c1=O	3	11	0	-6	0	-1
NC(=O)c1oc2ccccc2c1NC(=O)c1ccc([N+](=O)[O-])o1	11	74*	49	9	3	3
COc1ccc(CC(=O)OCC(=O)c2ccc(OC)c(OC)c2)cc1	8	-3	-5	41*	0	1
O=C(C[C@@H]1C[C@@H]2c3cc(NC(=O)C4CCOCC4)ccc3O[C@@H]2[C@@H](CO)O1)NCc1ccc(Oc2ccccc2)cc1	-1	28	35	26	0	4
O=C(CC1CC1)Nc1ccc2c(c1)[C@@H]1C[C@@H](CC(=O)N3CCc4ccccc4C3)O[C@@H](CO)[C@@H]1O2	11	nt	11	-11	0	-1
C[C@H](CO)N1C[C@H](C)[C@H](CN(C)S(C)(=O)=O)Oc2ccc(NC(=O)Cc3cn(C)c4ccccc34)cc2CC1=O	-7	-13	-5	-7	0	-2
O=C(c1cccc(F)c1)N1CCCCN2[C@H](C1)[C@@H](c1ccc(-c3ccc(F)cc3)cc1)[C@@H]2CO	3	65*	-13	nt	nt	-2
CO[C@@H]1CN(C)C(=O)c2ccc(NC(=O)c3cnccn3)cc2OC[C@H](C)N(CC2CC2)C[C@@H]1C	7	4	nt	8	0	-3
CO[C@@H](CN(C)S(=O)(=O)c1ccc(Cl)cc1)[C@H](C)CN(C(=O)Nc1ccccc1F)[C@@H](C)CO	3	nt	-10	-17	0	0
O=C(N/N=C/c1ccco1)C1CC1c1ccccc1 (centres undefined)	nt	1	nt	-16	0	2
CC=Cc1ccc2n(c1=O)C[C@@H]1[C@@H](CO)[C@H](C(=O)NCC3CC3)[C@H]2N1Cc1ccccc1OC (mixture of isomers)	nt	nt	5	-6	0	0
